Results as given in ChEMBL document CHEMBL1135535, “Discovery and optimization of a series of carbazole ureas as NPY5 antagonists for the treatment of obesity” (J Med Chem, 2002).

Key:
Salmonella typhimurium [1] = test: Ames activity in TA 98+S9, expressed as maximum fold increase in mutation frequency; NI means no increase; format: functional, organism-based; conditions: Salmonella enterica subsp. enterica serovar Typhimurium
Summary of the method: (§1)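 Salmonella typhimurium TA98 plate incorporation assay with S9 mix. The S9 is the postmitochondrial fraction of livers from Aroclor 1254-treated Sprague–Dawley rats, supplemented with cofactors for NADPH generation. Tested across 6–2000 μg/plate. The value is the maximum increase in mutation frequency relative to background across that dose range.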

[2] = target: T1, Neuropeptide Y receptor type 5 (Homo sapiens, UniProt Q15761); test: Binding affinity to the human Neuropeptide Y receptor Y5 (NPY5)
T1 sequence (Q15761 whole entry): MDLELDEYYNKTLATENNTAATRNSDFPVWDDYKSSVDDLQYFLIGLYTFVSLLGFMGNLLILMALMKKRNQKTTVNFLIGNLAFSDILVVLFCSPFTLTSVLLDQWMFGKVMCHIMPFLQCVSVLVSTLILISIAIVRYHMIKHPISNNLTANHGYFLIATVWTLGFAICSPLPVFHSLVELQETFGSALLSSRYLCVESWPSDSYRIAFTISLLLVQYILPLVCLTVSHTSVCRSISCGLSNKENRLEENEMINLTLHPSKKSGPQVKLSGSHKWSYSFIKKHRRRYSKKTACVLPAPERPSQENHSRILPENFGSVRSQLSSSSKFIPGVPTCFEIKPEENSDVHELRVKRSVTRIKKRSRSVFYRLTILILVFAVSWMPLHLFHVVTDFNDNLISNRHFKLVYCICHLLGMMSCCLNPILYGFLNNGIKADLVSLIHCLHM
Summary of the method: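 Membranes from Hi5 insect cells infected 48 h with baculovirus carrying rat or human NPY-5 receptor, prepared by sonication in hypotonic Tris/EDTA/sucrose buffer and harvested on a 41% sucrose cushion. 0.01 µCi [125I]PYY incubated with membranes and compound in HEPES buffer (CaCl2, MgCl2, 0.5% BSA, pH 7.4) for 2 h at room temperature. Filtered onto PEI-treated GF/C plates, then scintillation counted.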

Salmonella typhimurium [3] = test: Ames activity in TA 98+S9, expressed as maximum fold increase in mutation frequency; format: functional, Salmonella enterica subsp. enterica serovar Typhimurium; summary of the method: as §1
Rattus norvegicus [4] = test: Concentration of compound in rat whole brain after oral dosing at 2 mg/kg after 90 min; format: functional, organism-based; design: dose 2 mg/kg
Summary of the method: (§2)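 Single oral dose of 2 mg/kg to rats. Plasma, whole brain and CSF concentrations were measured at 90 min.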

Rattus norvegicus [5] = test: Concentration of compound in rat plasma after oral dosing at 2 mg/kg after 90 min; format: functional, organism-based; design: dose 2 mg/kg; summary of the method: as §2
Rattus norvegicus [6] = test: Concentration of compound in rat CSF after oral dosing at 2 mg/kg after 90 min; format: functional, organism-based; design: dose 2 mg/kg; summary of the method: as §2

Structure (SMILES)	IC50 [2] [nM]	also measured
Cc1cc2c(c(C)c1N)c1ccccc1n2C(C)C	–	NI (Salmonella typhimurium [1]): no increase
CC(C)n1c2ccc(N)cc2c2cc(F)ccc21	–	Mutation frequency (Salmonella typhimurium [3]): 15
CCOc1c(NC(=O)N2CCOCC2)ccc2c1c1ccccc1n2C(C)C	270	–
Cc1cccc2c3cc(N)ccc3n(C(C)C)c12	–	Mutation frequency (Salmonella typhimurium [3]): 6
CC(C)n1c2ccccc2c2cc(N)ccc21	–	Mutation frequency (Salmonella typhimurium [3]): 3
Cc1cc2c(c(C)c1NC(=O)N1CCOCC1)c1ccccc1n2C(C)C	390	–
CN(C)S(=O)(=O)n1c2ccccc2c2cc(NC(=O)N3CCOCC3)ccc21	350	–
CS(=O)(=O)n1c2ccccc2c2cc(N)ccc21	–	Max fold increase (Salmonella typhimurium [3]): 35
CCn1c2ccccc2c2cc(NC(=O)N3CCOCC3)ccc21	7	Concentration (Rattus norvegicus [4]): 500 nM; Concentration (Rattus norvegicus [5]): 740 nM; Concentration (Rattus norvegicus [6]): 17 nM
Cc1cccc2c3cc(NC(=O)N4CCOCC4)ccc3n(C(C)C)c12	2	–
CC(C)n1c2ccccc2c2c(F)c(N)c(F)cc21	–	Mutation frequency (Salmonella typhimurium [3]): 2
CC(C)(C)Cn1c2ccccc2c2cc(N)ccc21	–	Mutation frequency (Salmonella typhimurium [3]): 5
CS(=O)(=O)n1c2ccccc2c2cc(NC(=O)N3CCOCC3)ccc21	15	–

Further lines, with some results ahead:

IC50 [2] [nM]	Structure (SMILES)	also measured
440	CCn1c2ccccc2c2cccc(NC(=O)CCc3ccncc3)c21	–
3	CC(=O)n1c2ccccc2c2cc(NC(=O)CCc3ccncc3)ccc21	–
2200	CCn1c2ccccc2c2cc(N(C)C(=O)CCc3ccncc3)ccc21	–
800	CCn1c2ccccc2c2ccc(NC(=O)CCc3ccncc3)cc21	–
1	CS(=O)(=O)n1c2ccccc2c2cc(NC(=O)CCc3ccncc3)ccc21	–
700	CCn1c2ccccc2c2cc(C(=O)NCCc3ccncc3)ccc21	–
230	O=C(CCc1ccncc1)Nc1ccc2[nH]c3ccccc3c2c1	–
3400	CCn1c2ccccc2c2cc(CNC(=O)Cc3ccncc3)ccc21	–
8	CN(C)S(=O)(=O)n1c2ccccc2c2cc(NC(=O)CCc3ccncc3)ccc21	–
350	O=C(CSc1ccncc1)Nc1ccc(C(=O)c2ccccc2)cc1	–
